aDG glyco up – increases alpha dystroglycan glycosylation; actives 0.22% (n = 360,000); AID 624168; activation, % at 10 µM; Pro5-aDG cells, alpha-DG glycosylation AlphaScreen (IIH6); 0% Pro5, 100% B10-LARGE cell signal;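 active = activation of at least 8% versus controls, or a plate z-score of at least 8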;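 also: Pro5 are CHO cells carrying HIG-tagged alpha-DG that lacks glycosylation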
T cell HTS – modulates CD8 T cell binding to vesicles. 2C CD8+ T cell-vesicle binding, flow cytometry; stronger effect = lower value. response (vesicle binding), % at 7 µM. actives 0.068% (n = 330,000);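 active = response, share of CD8 T cells binding vesicles, and their 90th percentile fluorescence all below set limits, cut at about 80% in these data, passing the limit was not always enough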;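 also: values below 100% mean blocked vesicle binding to the CD8+ T cells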
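System: murine 2C transgenic CD8+ T lymphocytes; also added: QL9-loaded Drosophila micro-vesicles; times: binding 1.5 h at 37 °C; measured by: flow cytometry, PE anti-B7-1 (FL2) versus Alexa647 anti-CD8 (FL8), PFA-fixed; control set: Peptide-free naked vesicles (low) and QL9 vesicles with 0.7% DMSO vehicle (high)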
procasp7 counter – counter-screen for procaspase-3 activators: activators of human procaspase-7; P55210; recombinant procaspase-7, Ac-DEVD-pNA absorbance 405 nm; D23A/D198A/D206A triple mutant, cannot self-cleave; scale: DMSO 0, 5 µM enzyme 100; activation, % at 8.5 µM; actives 0.093% (n = 330,000); AID 463210;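 active = percent activation above the screen-wide mean plus 3 SD, cut at about 25% in these data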
Target sequence (P55210 whole entry D23A/D198A/D206A): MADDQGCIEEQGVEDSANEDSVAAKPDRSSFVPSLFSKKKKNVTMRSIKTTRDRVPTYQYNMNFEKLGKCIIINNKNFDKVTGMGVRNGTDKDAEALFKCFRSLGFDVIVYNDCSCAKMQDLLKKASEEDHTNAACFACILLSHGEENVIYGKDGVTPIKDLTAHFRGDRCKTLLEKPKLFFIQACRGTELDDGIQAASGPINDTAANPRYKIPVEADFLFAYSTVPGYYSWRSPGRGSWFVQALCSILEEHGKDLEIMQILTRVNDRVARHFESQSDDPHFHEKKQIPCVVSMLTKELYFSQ
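System: Uncleavable procaspase-7 mutant enzyme; Amount: 2 µM procaspase-7 mutant as dispensed; Schedule: 1 h compound preincubation, 2 h substrate cleavage, 25 °C; Measured by: 405 nm absorbance of p-nitroaniline; Evaluation: percent activation from buffer-corrected 0–120 min absorbance change; Control set: low DMSO alone, high DMSO plus 5 µM PC-7.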
CaV13 ICDI inh – Disruptors of the CACNA1D IQ motif to Ca2+-dependent inactivation inhibitor domain association, primary screening, Förster resonance energy transfer in intact living …. actives 0.098% (n = 340,000). inhibition, % at 12.3 µM. HEK cells, CFP/YFP FRET ICDI-IQ, plate reader, 10 min; percent FRET-ratio fall versus neutral wells;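 active = mean replicate inhibition of at least 30% and at least 1% of replicates passing that level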;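 also: 0% = median of the neutral control wells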
procasp3 activ – procaspase-3 (human) activation | recombinant procaspase-3 D3A, Ac-DEVD-pNA absorbance 405 nm | activation, % at 8.5 µM | actives 0.11% (n = 330,000) | AID 463141;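 active = activation above the mean of all tested compounds plus 3 SD, cut at about 21% in these data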;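 also: 0% = DMSO alone and 100% = DMSO wells spiked with extra 5 µM PC-3 D3A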
Target sequence (P42574 whole entry D9A/D28A/D175A): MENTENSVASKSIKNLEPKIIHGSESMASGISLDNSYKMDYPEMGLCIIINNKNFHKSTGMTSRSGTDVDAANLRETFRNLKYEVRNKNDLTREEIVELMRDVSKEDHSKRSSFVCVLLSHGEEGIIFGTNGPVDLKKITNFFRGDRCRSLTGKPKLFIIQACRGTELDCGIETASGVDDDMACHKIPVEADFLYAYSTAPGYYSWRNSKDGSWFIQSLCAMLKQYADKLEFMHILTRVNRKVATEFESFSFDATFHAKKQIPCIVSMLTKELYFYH
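Test system: Procaspase-3 D3A mutant, all three cleavage aspartates alanine | Dosing: Single dose, 8.5 µM nominal compound, 0.8% DMSO | Schedule: 1 h preincubation, 2 h reaction | Technique: 405 nm absorbance of p-nitroaniline, reads at 0 and 120 min | Repeats: One well per compound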
GRK2 inh – blocks RNA aptamer binding to human GRK2. inhibition of aptamer binding, % at 10 µM. actives 0.59% (n = 330,000). AID 488847. P25098. bead flow cytometry, FAM-aptamer displacement from GRK2;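 active = inhibition of aptamer binding above 40%, roughly 3 SD of noise, on plates passing a quality check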;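 also: median bead fluorescence of bound FAM aptamer so fluorescent compounds give negative values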
GRK2 CP1 – confirmation of human GRK2 inhibitors displacing RNA aptamer; actives 4% (n = 2,000); shares compounds with GRK2 inh; bead-bound GRK2, FAM-aptamer displacement, flow cytometry; aptamer displacement, % at 10 µM;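 active = aptamer displacement above 40%, near three times the noise of non-fluorescent compounds, on plates passing quality checks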;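 also: negative values mostly reflect intrinsic compound fluorescence rather than true enhancement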
Aptamer quench SP – aptamer fluorescence quenching in GRK2 counter-screen. shares compounds with GRK2 inh. Carboxyfluorescein RNA aptamer on beads, flow cytometry quenching; stronger effect = lower value. fluorescence response (% of DMSO), % at 10 µM. 2,000 tested, under 10 active;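 active = compounds that quench the bead-bound fluorescent RNA probe, cutting fluorescence to under half of the solvent control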;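 also: counterscreen run without GRK2 so only probe quenching by compound is measured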
GRK2 confirm 2 – confirmation of human GRK2 inhibitors binding RNA aptamer site | shares compounds with GRK2 inh | bead-bound GRK2, FAM-aptamer displacement, flow cytometry | inhibition of aptamer binding, % at 10 µM | 360 tested, under 10 active | AID 504782;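 active = inhibition of aptamer binding above 40%, about triple the noise seen with nonglowing compounds, on plates passing quality control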;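 also: negative values mostly come from compounds that fluoresce themselves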
FAM quench SP – aptamer fluorescence quenching in GRK2 counter-screen; fluorescence response vs DMSO, % at 10 µM; shares compounds with GRK2 inh; 360 tested, under 10 active; carboxyfluorescein RNA aptamer beads, flow cytometry quenching; stronger effect = lower value;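 active = response vs DMSO under 50%, meaning signal dropped by over half, treated as fluorescence quencher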;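 also: labelled aptamer on streptavidin beads without GRK2 as a quench counter-screen; 100% = bead fluorescence of DMSO wells and lower means quenching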
Starred values were filed as active, the others as inactive. Hits are enriched below; roughly 1.1% of the tested compounds scored in any of these assays.

For O=C(Nc1ccc(NC(=O)c2ccccc2Cl)cc1)c1cccnc1 the results were aDG glyco up 0.1, T cell HTS 274.8, procasp7 counter 3.2, CaV13 ICDI inh -2.7, procasp3 activ 0.9 and GRK2 inh 3.0.
Screening Cc1cc(=O)oc2cc(OCC(=O)N/N=C/c3cc([N+](=O)[O-])ccc3O)ccc12 returned aDG glyco up 0.1, T cell HTS 615.9, procasp7 counter 2.3, CaV13 ICDI inh -7.9, procasp3 activ -0.6, GRK2 inh 75.0*, GRK2 CP1 -2.1 and Aptamer quench SP 98.5.
For CC(=O)N1C[C@H]2CON(C)[C@H]2C[C@H]1c1ccccc1-c1ccccc1 the results were CaV13 ICDI inh -5.2.
For COc1ccc(-c2nnc(C(C)Nc3cccc(C(=O)NC4CC4)c3)o2)cc1 (stereo not drawn) the results were aDG glyco up 0.0, T cell HTS 416.9, procasp7 counter -8.9, CaV13 ICDI inh -5.1, procasp3 activ 5.7, GRK2 inh 11.0, GRK2 CP1 1.9 and Aptamer quench SP 100.5.
`CC(C)c1nnc(NC(=O)CCS(=O)(=O)c2ccccc2)s1` gave aDG glyco up 0.5, T cell HTS 373.7, procasp7 counter -9.1, CaV13 ICDI inh -3.5, procasp3 activ 3.4, GRK2 inh 0.0, GRK2 CP1 -1.6 and Aptamer quench SP 112.5.
`COc1ccc(OC)c(N(CC(=O)N2CCCC2)S(C)(=O)=O)c1` gave aDG glyco up 0.0, T cell HTS 325.3, procasp7 counter 7.2, CaV13 ICDI inh -20.4, procasp3 activ 5.0 and GRK2 inh 0.0.
For COC(CNC(=O)CN1CCN(Cc2ccc(F)cc2Cl)C1=O)OC the results were aDG glyco up 0.1, T cell HTS 289.0, procasp7 counter 11.2, CaV13 ICDI inh -15.4, procasp3 activ -1.4, GRK2 inh 17.0, GRK2 CP1 -2.5 and Aptamer quench SP 95.6.
COc1ccc(/C=C2\CCCc3c2nc2ccccc2c3C(=O)O)cc1OC was read as T cell HTS 268.5, procasp7 counter -7.4, procasp3 activ -3.8 and GRK2 inh 0.0.
Screening CCCC(=O)Nc1nnc(SCC)s1 returned aDG glyco up 0.0, T cell HTS 561.0, procasp7 counter 3.4, CaV13 ICDI inh -4.5, procasp3 activ -2.1, GRK2 inh 100.0*, GRK2 confirm 2 -16.3 and FAM quench SP 102.0.
For O=C(c1ccc(NS(=O)(=O)/C=C/c2ccccc2)cc1)N1CCCCC1 the results were aDG glyco up 0.3, T cell HTS 561.4, procasp7 counter 6.1, CaV13 ICDI inh -6.1, procasp3 activ -3.0 and GRK2 inh 2.0.
`O=C(CSc1nccc(=O)[nH]1)N1N=C2/C(=C/c3ccco3)CCCC2C1c1ccco1` (stereo not drawn) gave aDG glyco up 0.3, T cell HTS 291.2, procasp7 counter -12.7, CaV13 ICDI inh -6.5, procasp3 activ -6.6, GRK2 inh 42.0*, GRK2 CP1 1.2 and Aptamer quench SP 97.9.
`O=C(NCc1ccco1)c1c2c(nc3ccccc13)CCC2` gave aDG glyco up 0.4, T cell HTS 105.4, procasp7 counter -4.6, CaV13 ICDI inh -5.0, procasp3 activ -5.2, GRK2 inh 16.0, GRK2 confirm 2 9.9 and FAM quench SP 100.0.
Screening Cc1ccc(N2CC(C(=O)Nc3nnc(SCC(N)=O)s3)CC2=O)cc1 (stereo not drawn) returned aDG glyco up -0.2, T cell HTS 521.6, procasp7 counter 7.8, procasp3 activ -0.5 and GRK2 inh 0.0.
`CCOC(=O)c1cc2c(C)n(-c3ccc(N(C)C)cc3)c(C)c2cc(C(=O)OCC)c1=O` gave aDG glyco up 0.0, T cell HTS 437.5, procasp7 counter 3.2, CaV13 ICDI inh -3.7, procasp3 activ 5.0, GRK2 inh 69.0*, GRK2 CP1 -0.5 and Aptamer quench SP 103.2.
`CN(CCOc1ccccc1)C(=O)CCc1nc2sc3c(c2c(=O)[nH]1)CCCC3` gave aDG glyco up 0.0, T cell HTS 207.0, procasp7 counter -1.3, CaV13 ICDI inh -9.1, procasp3 activ 2.3, GRK2 inh 0.0, GRK2 CP1 0.1 and Aptamer quench SP 97.4.
For O=C(CCCN1C(=O)c2cccc3cccc(c23)C1=O)OCC(=O)N1CCCCC1 the results were aDG glyco up -0.3 and CaV13 ICDI inh -10.4.
Screening O=CN1c2ccccc2CSc2ccccc21 returned aDG glyco up 0.3, T cell HTS 152.4, procasp7 counter 4.4, CaV13 ICDI inh -4.5, procasp3 activ -0.6, GRK2 inh 74.0*, GRK2 CP1 -4.0 and Aptamer quench SP 100.3.
CC[n+]1c(C)sc2c(C)cc(C)cc21 was read as aDG glyco up -0.3, T cell HTS 222.4, procasp7 counter -22.1, CaV13 ICDI inh -3.8, procasp3 activ -26.2 and GRK2 inh 5.0.
Screening COc1cccc(C(=O)NC2CCNCC2)c1 returned aDG glyco up -0.3, T cell HTS 858.5, procasp7 counter 4.6, CaV13 ICDI inh -9.2, procasp3 activ -4.5 and GRK2 inh 0.0.
`CCn1c(SCC(=O)N2CCCC2)nnc1-c1ccco1` gave aDG glyco up 0.1, T cell HTS 409.0, procasp7 counter 5.1, CaV13 ICDI inh -6.9, procasp3 activ -2.4, GRK2 inh 47.0*, GRK2 CP1 3.2 and Aptamer quench SP 95.4.
O=C(c1ccccc1)n1c(=S)nc2ccccn21 was read as aDG glyco up -0.1, T cell HTS 118.0, procasp7 counter 9.0, procasp3 activ -5.9 and GRK2 inh 0.0.
CN(C)CCNC(=O)c1ccc(CS(=O)(=O)c2c(Cl)cccc2Cl)o1 was read as aDG glyco up -0.2, T cell HTS 204.1, procasp7 counter 3.6, CaV13 ICDI inh 11.9, procasp3 activ 5.4 and GRK2 inh 0.0.

Screens deposited in PubChem by several laboratories.
